# Experimental data taken from PMC4562428 (Bioorganic & medicinal chemistry, 2015).
# Structures can show the parent of a compound that is named as a salt. Where two headings read alike, the source gives them in different places.
# Assays:
# [1] = biological target: NET (Rattus norvegicus, UniProt Q63380); test: [3H]MPP+ release at NET in rat brain synaptosomes; format: biochemical
# [2] = cited from earlier work; for MDMA-like effects in humans: human
# [3] = biological target: DAT (Rattus norvegicus, UniProt P23977); test: [3H]MPP+ release at DAT in rat caudate synaptosomes; format: biochemical
# [4] = system: SERT, DAT, and NET; format: biochemical, rat; settings: SERT versus DAT and NET
# Method in brief: (§1)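 Rat synaptosomes in 1 μM reserpine (brain minus caudate/cerebellum for SERT and NET; caudate for DAT), preloaded 1 h in Krebs-phosphate with 5 nM [3H]5-HT (SERT) or 9 nM [3H]MPP+ (NET, DAT). Blockers of competing transporters were included. Test compound was run as 8-point curves from 10 to 10,000 nM, in triplicate on three occasions. Filtration and scintillation counting; EC50 from non-linear regression.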
# [5] = biological target: SERT (Rattus norvegicus, UniProt P31652); test: [3H]5-HT release at SERT in rat brain synaptosomes; format: biochemical
# Method in brief: as §1
# [6] = S(+) versus R(−) isomer of EDMA
# Chain of SERT (P31652 whole entry): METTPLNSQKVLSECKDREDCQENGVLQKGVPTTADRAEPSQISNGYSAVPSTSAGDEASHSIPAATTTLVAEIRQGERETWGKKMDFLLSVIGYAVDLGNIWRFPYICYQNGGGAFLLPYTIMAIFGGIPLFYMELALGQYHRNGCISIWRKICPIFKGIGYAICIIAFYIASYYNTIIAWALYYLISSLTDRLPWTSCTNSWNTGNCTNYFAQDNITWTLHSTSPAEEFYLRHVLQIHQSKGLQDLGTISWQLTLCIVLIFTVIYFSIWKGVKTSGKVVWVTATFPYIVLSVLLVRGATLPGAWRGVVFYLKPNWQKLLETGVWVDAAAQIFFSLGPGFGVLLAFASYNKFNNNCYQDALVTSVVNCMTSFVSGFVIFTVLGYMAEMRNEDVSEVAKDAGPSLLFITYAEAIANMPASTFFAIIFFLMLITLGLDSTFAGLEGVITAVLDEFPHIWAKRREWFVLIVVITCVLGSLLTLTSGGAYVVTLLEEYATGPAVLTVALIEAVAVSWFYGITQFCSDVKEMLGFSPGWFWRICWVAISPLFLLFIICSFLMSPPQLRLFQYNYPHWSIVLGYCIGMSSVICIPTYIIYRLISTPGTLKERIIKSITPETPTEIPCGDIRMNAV
# Chain of NET (Q63380 1-617): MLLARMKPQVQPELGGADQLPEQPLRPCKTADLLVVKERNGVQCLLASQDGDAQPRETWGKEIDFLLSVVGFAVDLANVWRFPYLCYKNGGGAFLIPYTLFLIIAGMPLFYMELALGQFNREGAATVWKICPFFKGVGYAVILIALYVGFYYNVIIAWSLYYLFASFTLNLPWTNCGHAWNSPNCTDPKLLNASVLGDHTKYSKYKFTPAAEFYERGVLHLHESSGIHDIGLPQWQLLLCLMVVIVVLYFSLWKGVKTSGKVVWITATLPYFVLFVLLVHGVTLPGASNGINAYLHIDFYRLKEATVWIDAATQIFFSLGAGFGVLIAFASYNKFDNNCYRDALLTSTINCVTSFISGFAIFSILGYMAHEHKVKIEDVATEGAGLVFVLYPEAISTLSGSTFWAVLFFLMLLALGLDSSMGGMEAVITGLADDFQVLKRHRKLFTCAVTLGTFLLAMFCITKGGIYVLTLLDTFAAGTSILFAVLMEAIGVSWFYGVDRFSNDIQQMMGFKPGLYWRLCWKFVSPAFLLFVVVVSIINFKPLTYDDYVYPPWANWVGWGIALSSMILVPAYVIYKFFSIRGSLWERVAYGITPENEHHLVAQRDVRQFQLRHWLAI
# Chain of DAT (P23977 whole entry): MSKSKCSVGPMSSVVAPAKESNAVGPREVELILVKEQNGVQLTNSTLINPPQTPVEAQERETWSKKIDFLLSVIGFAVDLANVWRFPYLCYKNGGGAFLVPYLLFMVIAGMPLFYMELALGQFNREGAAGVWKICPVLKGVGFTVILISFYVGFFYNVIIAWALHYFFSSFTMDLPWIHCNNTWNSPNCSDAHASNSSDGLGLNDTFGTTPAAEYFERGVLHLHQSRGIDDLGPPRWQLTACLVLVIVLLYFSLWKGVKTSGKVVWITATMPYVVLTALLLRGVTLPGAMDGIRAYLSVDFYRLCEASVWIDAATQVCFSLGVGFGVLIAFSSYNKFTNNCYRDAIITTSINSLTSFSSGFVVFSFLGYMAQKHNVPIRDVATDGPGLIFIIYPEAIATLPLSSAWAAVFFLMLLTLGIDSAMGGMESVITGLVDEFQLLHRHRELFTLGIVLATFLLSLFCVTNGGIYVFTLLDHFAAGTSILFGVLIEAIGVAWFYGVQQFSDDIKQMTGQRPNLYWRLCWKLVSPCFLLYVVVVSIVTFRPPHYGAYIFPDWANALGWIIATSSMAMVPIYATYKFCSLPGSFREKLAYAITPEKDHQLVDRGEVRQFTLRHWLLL
compound,measurement,setting,value
"CNC(C)Cc1ccc2c(c1)OCCO2 (racemic) [(±)EDMA (3), (±)-1-(3,4-Ethylenedioxyphenyl)-N-methyl-2-aminopropane hydrochloride]",fold less potent than (±)MDMA (1) as releaser at NET,[1]; compared with (±)MDMA (1),4.5 fold
same,MDMA-like effects in humans,[2]; 200 mg,fails to produce similar effects
same,MDMA-like effects in humans,[2]; 250 mg,threshold
same,fold less potent than (±)MDMA (1) as releaser at DAT,[3]; compared with (±)MDMA (1),8 fold
same,transporter selectivity as releaser,[4],slightly more selective for SERT over DAT and NET
same,release potency at SERT relative to potency at DAT,[5]; SERT versus DAT,approximately six times
same,release potency at SERT relative to potency at NET,[5]; SERT versus NET,three times
same,potency as releaser at SERT relative to (±)MDMA (1),[5]; compared with (±)MDMA (1),approximately half the potency
"CNC(C)Cc1ccc2c(c1)OCO2 (racemic) [(±)MDMA (1), N-methyl-(3,4-methylenedioxyphenyl)-2-aminopropane, reference compound]",behaviorally active total human dose,[2]; p.o.,80 to 150 mg
same,transporter selectivity as releaser,[4],nearly equipotent
"CN[C@H](C)Cc1ccc2c(c1)OCCO2 [R(−)EDMA [(R)3], R(−)1-(3,4-Ethylenedioxyphenyl)-N-methyl-2-aminopropane hydrochloride]",transporter selectivity as releaser,[4],more SERT-selective
"CN[C@@H](C)Cc1ccc2c(c1)OCCO2 [S(+)EDMA [(S)3], S(+)1-(3,4-Ethylenedioxyphenyl)-N-methyl-2-aminopropane hydrochloride]",fold more potent than R(−) enantiomer at NET,[1]; [6],8 fold
same,fold more potent than R(−) enantiomer at DAT,[3]; [6],50 fold
same,fold more potent than R(−) enantiomer at SERT,[5]; [6],about 6 fold
